According to ChEMBL document CHEMBL3526105, “Cytochrome P450-mediated oxidative metabolism of abused synthetic cannabinoids found in K2/Spice: identification of novel cannabinoid receptor ligands” (Drug Metab Dispos, 2012):
The source made the active and inactive calls. The rule behind the calls is not given here.

What was measured:
[1] = target: Cannabinoid receptor 1 (Mus musculus) (UniProt P47746); test: Activation of CB1 receptor in B6SJL mouse brain membrane assessed as [35S]-GTPgammaS binding at 10 uM after 30 mins by liquid scintillation spectrophotometric analysis; format: functional, cell membranes
Sequence of Cannabinoid receptor 1 (Mus musculus) (P47746 whole entry): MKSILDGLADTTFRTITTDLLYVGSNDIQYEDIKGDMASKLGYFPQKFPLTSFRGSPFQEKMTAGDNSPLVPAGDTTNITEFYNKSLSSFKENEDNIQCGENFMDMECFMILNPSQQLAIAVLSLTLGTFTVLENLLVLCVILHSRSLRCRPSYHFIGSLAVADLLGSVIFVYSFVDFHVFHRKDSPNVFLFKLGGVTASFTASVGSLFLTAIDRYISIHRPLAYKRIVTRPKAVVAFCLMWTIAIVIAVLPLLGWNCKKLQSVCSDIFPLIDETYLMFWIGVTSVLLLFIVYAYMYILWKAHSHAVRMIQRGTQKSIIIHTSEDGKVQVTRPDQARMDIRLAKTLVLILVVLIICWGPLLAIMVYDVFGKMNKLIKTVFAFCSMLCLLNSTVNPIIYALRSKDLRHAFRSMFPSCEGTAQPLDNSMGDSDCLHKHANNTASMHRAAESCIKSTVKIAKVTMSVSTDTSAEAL
In short: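 Mouse brain membrane homogenate (25 μg; whole B6SJL brains, pooled, Dounce-homogenised, spun 40,000g three times). Incubated with […], 0.1 nM [35S]GTPγS in 20 mM HEPES, 10 mM MgCl2, 100 mM NaCl, 20 U/l adenosine deaminase, 0.05% BSA, 30 min at 30°C, triplicate. Nonspecific binding with 10 μM unlabelled GTPγS. Stopped by GF/B filtration; filters counted by scintillation.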

[2] = target: Cannabinoid receptor 1 (Mus musculus) (UniProt P47746); test: Activation of CB1 receptor in B6SJL mouse brain membrane assessed as [35S]-GTPgammaS binding at 10 uM after 30 mins by liquid scintillation spectrophotometric analysis in presence of O-2050; format: functional, cell membranes
Cytochrome P450 1A2 [3] = target: T1, Cytochrome P450 1A2 (Homo sapiens, UniProt P05177); test: Drug metabolism assessed as intrinsic clearance for human recombinant CYP1A2-mediated compound formation per nmol protein treated with JWH-018 at 10 uM after 90 mins; format: ADME; conditions: recombinant enzyme, 1.5 h
T1 sequence (P05177 whole entry): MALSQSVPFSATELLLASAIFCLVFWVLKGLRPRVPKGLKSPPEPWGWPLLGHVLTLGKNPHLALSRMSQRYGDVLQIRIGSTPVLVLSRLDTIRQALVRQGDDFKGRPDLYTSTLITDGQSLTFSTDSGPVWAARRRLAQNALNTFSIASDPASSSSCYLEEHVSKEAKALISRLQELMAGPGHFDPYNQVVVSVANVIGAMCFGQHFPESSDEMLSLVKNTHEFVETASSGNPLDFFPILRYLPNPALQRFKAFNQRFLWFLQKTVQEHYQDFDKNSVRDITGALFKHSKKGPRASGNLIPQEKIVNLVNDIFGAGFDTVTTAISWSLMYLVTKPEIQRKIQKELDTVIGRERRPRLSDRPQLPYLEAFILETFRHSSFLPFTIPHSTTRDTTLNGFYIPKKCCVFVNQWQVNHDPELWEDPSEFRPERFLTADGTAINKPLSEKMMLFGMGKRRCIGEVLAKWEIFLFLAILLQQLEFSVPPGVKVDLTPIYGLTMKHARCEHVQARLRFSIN

[4] = Drug level in human urine treated with JWH-018 by LC-MS/MS analysis; format: ADME, tissue-based
In short: (§1)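 Urine from suspected users (40 μl) incubated with or without β-glucuronidase (1.6 U/μl final) in 0.1 M sodium acetate pH 5.0, 60 min at 37°C with shaking. Analysed by positive-ESI LC-MS/MS against standards matrix-matched in blank pooled human urine, with confirmation by enhanced product ion spectra.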

Cannabinoid receptor 1 = Cannabinoid receptor 1 (Mus musculus, UniProt P47746); test: Displacement of [3H]CP-55,940 from CB1 receptor in B6SJL mouse brain membrane after 90 mins by liquid scintillation spectrophotometric analysis; format: cell membranes
Sequence of Cannabinoid receptor 1 (P47746 whole entry): as the sequence (P47746 whole entry) above
In short: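 B6SJL mouse brain membranes (50 μg) with 0.2 nM [3H]CP-55,940 and competitor at 0.1 nM–10 μM. Buffer 5 mM MgCl2, 50 mM Tris, 0.05% BSA; 90 min at room temperature, triplicate. Nonspecific binding set with 10 μM WIN-55,212-2. Filtered on GF/B, washed with Tris/BSA, counted by scintillation. Specific binding given as % of vehicle.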

Cytochrome P450 2D6 [5] = target: T2, Cytochrome P450 2D6 (Homo sapiens, UniProt P10635); test: Drug metabolism assessed as intrinsic clearance for human recombinant CYP2D6-mediated compound formation per nmol protein treated with JWH-018 at 10 uM after 90 mins; format: ADME; conditions: recombinant enzyme, 1.5 h
T2 sequence (P10635 whole entry): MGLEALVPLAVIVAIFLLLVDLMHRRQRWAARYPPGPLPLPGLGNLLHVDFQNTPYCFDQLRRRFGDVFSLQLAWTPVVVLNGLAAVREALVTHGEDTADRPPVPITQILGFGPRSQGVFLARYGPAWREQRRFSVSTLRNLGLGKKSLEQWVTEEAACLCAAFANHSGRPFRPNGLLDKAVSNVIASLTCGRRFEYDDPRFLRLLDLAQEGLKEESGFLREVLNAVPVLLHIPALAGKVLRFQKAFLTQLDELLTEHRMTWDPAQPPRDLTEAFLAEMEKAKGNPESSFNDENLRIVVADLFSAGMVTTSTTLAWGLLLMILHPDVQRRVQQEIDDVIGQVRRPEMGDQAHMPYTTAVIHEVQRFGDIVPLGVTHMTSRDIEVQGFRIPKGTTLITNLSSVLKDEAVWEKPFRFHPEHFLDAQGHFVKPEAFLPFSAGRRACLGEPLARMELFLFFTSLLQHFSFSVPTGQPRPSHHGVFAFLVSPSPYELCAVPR

Cytochrome P450 2C19 [6] = target: T3, Cytochrome P450 2C19 (Homo sapiens, UniProt P33261); test: Drug metabolism assessed as intrinsic clearance for human recombinant CYP2C19-mediated compound formation per nmol protein treated with JWH-018 at 10 uM after 90 mins; format: ADME; conditions: recombinant enzyme, 1.5 h
T3 sequence (P33261 whole entry): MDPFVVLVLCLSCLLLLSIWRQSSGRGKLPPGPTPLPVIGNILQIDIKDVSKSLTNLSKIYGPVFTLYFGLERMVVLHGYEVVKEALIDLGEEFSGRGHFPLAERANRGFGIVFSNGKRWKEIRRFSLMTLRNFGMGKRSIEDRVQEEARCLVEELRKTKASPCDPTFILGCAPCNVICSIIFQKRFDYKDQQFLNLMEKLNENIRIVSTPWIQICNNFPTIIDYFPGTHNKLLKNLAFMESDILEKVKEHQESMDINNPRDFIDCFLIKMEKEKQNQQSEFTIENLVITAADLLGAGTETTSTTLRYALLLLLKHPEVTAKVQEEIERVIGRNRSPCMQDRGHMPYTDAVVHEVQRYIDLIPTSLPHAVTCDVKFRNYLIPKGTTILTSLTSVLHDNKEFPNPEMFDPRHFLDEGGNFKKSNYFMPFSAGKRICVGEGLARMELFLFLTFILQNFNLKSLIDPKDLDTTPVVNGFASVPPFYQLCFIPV

Liver microsome [7] = test: Drug metabolism in human liver microsomes assessed as intrinsic clearance per mg protein treated with JWH-018; format: ADME
Cytochrome P450 2C9 [8] = target: T4, Cytochrome P450 2C9 (Homo sapiens, UniProt P11712); test: Drug metabolism assessed as intrinsic clearance for human recombinant CYP2C9-mediated compound formation per nmol protein treated with JWH-018 at 10 uM after 90 mins; format: ADME; conditions: recombinant enzyme, 1.5 h
T4 sequence (P11712 whole entry): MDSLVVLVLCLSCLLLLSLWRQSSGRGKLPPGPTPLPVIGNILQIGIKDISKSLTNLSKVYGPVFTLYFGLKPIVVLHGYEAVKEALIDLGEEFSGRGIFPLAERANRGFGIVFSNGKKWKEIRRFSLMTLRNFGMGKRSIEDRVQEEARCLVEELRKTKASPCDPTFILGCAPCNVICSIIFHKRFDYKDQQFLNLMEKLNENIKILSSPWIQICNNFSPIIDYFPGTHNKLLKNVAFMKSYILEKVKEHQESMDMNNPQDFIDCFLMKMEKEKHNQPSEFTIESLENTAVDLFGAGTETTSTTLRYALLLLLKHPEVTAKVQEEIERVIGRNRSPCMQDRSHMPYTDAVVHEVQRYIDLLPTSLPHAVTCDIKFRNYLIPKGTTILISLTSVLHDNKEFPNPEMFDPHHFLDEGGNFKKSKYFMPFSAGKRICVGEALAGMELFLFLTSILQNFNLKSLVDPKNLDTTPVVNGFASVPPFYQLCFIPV

Liver microsome [9] = test: Drug metabolism in human liver microsomes assessed as (6-hydroxy-1-pentyl-1H-indol-3-yl)(naphthalen-1-yl)methanone formation at 10 uM after 20 mins by LC-MS/MS analysis; format: ADME
In short: (§2)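 Pooled human liver microsomes (75 μg) incubated with 10 μM substrate in 0.1 M KPO4 pH 7.4 with NADPH-regenerating system at 37°C. Reaction stopped with ethanol, centrifuged. Analytes quantified by positive-ESI LC-MS/MS against standards matrix-matched in reaction mixture, with confirmation by SRM-triggered enhanced product ion spectra library matching.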

Cytochrome b5 = Cytochrome b5 (Homo sapiens, UniProt P00167); test: Drug metabolism assessed as cytochrome b5 (unknown origin)-mediated (5-hydroxy-1-pentyl-1H-indol-3-yl)(naphthalen-1-yl)methanone formation at 10 uM after 90 mins by LC-MS/MS analysis in presence of oxidoreductase; format: ADME; conditions: 1.5 h
Sequence of Cytochrome b5 (P00167 whole entry): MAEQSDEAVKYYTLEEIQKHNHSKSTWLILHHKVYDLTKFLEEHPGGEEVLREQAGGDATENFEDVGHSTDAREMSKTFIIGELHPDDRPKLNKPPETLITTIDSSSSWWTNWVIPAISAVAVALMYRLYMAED

[10] = Drug metabolism in human urine assessed as 5-(3-(1-naphthoyl)-1H-indol-1-yl)pentanoic acid formation by LC-MS/MS analysis; format: ADME, tissue-based; in short: as §1
Cytochrome P450 2E1 [11] = target: T5, Cytochrome P450 2E1 (Homo sapiens, UniProt P05181); test: Drug metabolism assessed as human recombinant CYP2E1-mediated (1-(4-hydroxypentyl)-1H-indol-3-yl)(naphthalen-1-yl)methanone formation at 10 uM after 90 mins by LC-MS/MS analysis; format: ADME; conditions: recombinant enzyme, 1.5 h
T5 sequence (P05181 whole entry): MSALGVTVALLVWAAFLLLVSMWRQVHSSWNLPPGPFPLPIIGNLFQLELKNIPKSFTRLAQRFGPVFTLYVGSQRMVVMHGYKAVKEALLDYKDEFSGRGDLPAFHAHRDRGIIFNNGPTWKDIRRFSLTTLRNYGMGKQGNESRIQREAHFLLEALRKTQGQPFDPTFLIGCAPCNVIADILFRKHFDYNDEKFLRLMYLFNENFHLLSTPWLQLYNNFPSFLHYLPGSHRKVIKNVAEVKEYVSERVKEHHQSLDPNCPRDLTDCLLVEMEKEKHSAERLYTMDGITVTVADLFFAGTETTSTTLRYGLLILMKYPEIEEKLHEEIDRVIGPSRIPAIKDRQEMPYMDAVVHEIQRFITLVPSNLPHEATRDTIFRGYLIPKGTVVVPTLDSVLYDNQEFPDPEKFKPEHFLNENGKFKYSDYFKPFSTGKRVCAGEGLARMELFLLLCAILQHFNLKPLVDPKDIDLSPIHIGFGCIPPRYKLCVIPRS
In short: (§3)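 Recombinant human CYP2E1 or CYP3A4 (2 pmol) incubated with substrate at 10 μM final, dried from ethanol. Buffer 0.1 M KPO4 pH 7.4 with NADPH-regenerating system, which starts the reaction. 90 min at 37°C, triplicate, with no-substrate, no-protein and no-NADPH controls. Stopped with ethanol, centrifuged, and metabolites quantified by LC-MS/MS.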

Liver microsome [12] = test: Drug metabolism in human liver microsomes assessed as (7-hydroxy-1-pentyl-1H-indol-3-yl)(naphthalen-1-yl)methanone formation at 10 uM after 20 mins by LC-MS/MS analysis; format: ADME; in short: as §2
[13] = Drug metabolism in human urine assessed as (1-(4-hydroxypentyl)-1H-indol-3-yl)(naphthalen-1-yl)methanone formation by LC-MS/MS analysis; format: ADME, tissue-based; in short: as §1
[14] = Drug metabolism in human urine assessed as (1-(5-hydroxypentyl)-1H-indol-3-yl)(naphthalen-1-yl)methanone formation by LC-MS/MS analysis; format: ADME, tissue-based; in short: as §1
Cytochrome P450 3A4 [15] = target: T6, Cytochrome P450 3A4 (Homo sapiens, UniProt P08684); test: Drug metabolism assessed as human recombinant CYP3A4-mediated 5-(3-(1-naphthoyl)-1H-indol-1-yl)pentanoic acid formation at 10 uM after 90 mins by LC-MS/MS analysis; format: ADME; conditions: recombinant enzyme, 1.5 h; in short: as §3
T6 sequence (P08684 whole entry): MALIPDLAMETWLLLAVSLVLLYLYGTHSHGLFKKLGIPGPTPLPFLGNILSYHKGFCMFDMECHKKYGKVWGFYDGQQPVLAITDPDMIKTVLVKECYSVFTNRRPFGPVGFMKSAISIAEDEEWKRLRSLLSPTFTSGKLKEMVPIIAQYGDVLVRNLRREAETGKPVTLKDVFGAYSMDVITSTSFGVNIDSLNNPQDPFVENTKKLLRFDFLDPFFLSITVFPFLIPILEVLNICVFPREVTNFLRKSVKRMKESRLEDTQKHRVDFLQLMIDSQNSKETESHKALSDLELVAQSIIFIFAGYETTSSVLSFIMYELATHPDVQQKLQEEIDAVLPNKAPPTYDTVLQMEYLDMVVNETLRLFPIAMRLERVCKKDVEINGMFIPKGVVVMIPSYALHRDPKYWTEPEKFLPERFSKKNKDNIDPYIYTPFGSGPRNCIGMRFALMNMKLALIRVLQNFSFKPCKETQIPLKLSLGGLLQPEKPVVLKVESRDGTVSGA

Cytochrome P450 3A4 [16] = target: T6, Cytochrome P450 3A4; test: Drug metabolism assessed as human recombinant CYP3A4-mediated (1-(5-hydroxypentyl)-1H-indol-3-yl)(naphthalen-1-yl)methanone formation at 10 uM after 90 mins by LC-MS/MS analysis; format: ADME; conditions: recombinant enzyme, 1.5 h; in short: as §3
Cytochrome P450 2E1 [17] = target: T5, Cytochrome P450 2E1; test: Drug metabolism assessed as human recombinant CYP2E1-mediated (1-(5-hydroxypentyl)-1H-indol-3-yl)(naphthalen-1-yl)methanone formation at 10 uM after 90 mins by LC-MS/MS analysis; format: ADME; conditions: recombinant enzyme, 1.5 h; in short: as §3
Liver microsome [18] = test: Drug metabolism in human liver microsomes assessed as (5-hydroxy-1-pentyl-1H-indol-3-yl)(naphthalen-1-yl)methanone formation at 10 uM after 20 mins by LC-MS/MS analysis; format: ADME; in short: as §2
Cytochrome P450 2E1 [19] = target: T5, Cytochrome P450 2E1; test: Drug metabolism assessed as human recombinant CYP2E1-mediated 5-(3-(1-naphthoyl)-1H-indol-1-yl)pentanoic acid formation at 10 uM after 90 mins by LC-MS/MS analysis; format: ADME; conditions: recombinant enzyme, 1.5 h; in short: as §3
Cytochrome P450 3A4 [20] = target: T6, Cytochrome P450 3A4; test: Drug metabolism assessed as human recombinant CYP3A4-mediated (1-(4-hydroxypentyl)-1H-indol-3-yl)(naphthalen-1-yl)methanone formation at 10 uM after 90 mins by LC-MS/MS analysis; format: ADME; conditions: recombinant enzyme, 1.5 h; in short: as §3
Liver microsome [21] = test: Drug metabolism in human liver microsomes assessed as intrinsic clearance per mg protein treated with AM2201; format: ADME
Cytochrome P450 2D6 [22] = target: T2, Cytochrome P450 2D6; test: Drug metabolism assessed as intrinsic clearance for human recombinant CYP2D6-mediated compound formation per nmol protein treated with AM2201 at 10 uM after 90 mins; format: ADME; conditions: recombinant enzyme, 1.5 h
Cytochrome P450 1A2 [23] = target: T1, Cytochrome P450 1A2; test: Drug metabolism assessed as intrinsic clearance for human recombinant CYP1A2-mediated compound formation per nmol protein treated with AM2201 at 10 uM after 90 mins; format: ADME; conditions: recombinant enzyme, 1.5 h
Cytochrome P450 2C19 [24] = target: T3, Cytochrome P450 2C19; test: Drug metabolism assessed as intrinsic clearance for human recombinant CYP2C19-mediated compound formation per nmol protein treated with AM2201 at 10 uM after 90 mins; format: ADME; conditions: recombinant enzyme, 1.5 h
Cytochrome P450 2C9 [25] = target: T4, Cytochrome P450 2C9; test: Drug metabolism assessed as intrinsic clearance for human recombinant CYP2C9-mediated compound formation per nmol protein treated with AM2201 at 10 uM after 90 mins; format: ADME; conditions: recombinant enzyme, 1.5 h
Liver microsome [26] = test: Drug level in human liver microsomes treated with AM2201 at 10 uM after 20 mins by LC-MS/MS analysis; format: ADME; in short: as §2
Liver microsome [27] = test: Drug level in human liver microsomes treated with JWH-018 at 10 uM after 20 mins by LC-MS/MS analysis; format: ADME; in short: as §2

Row | SMILES | Activity [1] | Activity [2] | CL (Cytochrome P450 1A2 [3]) [µL/min] | Drug metabolism [4] | Ki (Cannabinoid receptor 1) [nM] | CL (Cytochrome P450 2D6 [5]) [µL/min] | CL (Cytochrome P450 2C19 [6]) [µL/min] | CLH (Liver microsome [7]) [µL/min/mg] | CL (Cytochrome P450 2C9 [8]) [µL/min] | CLH (Liver microsome [21]) [µL/min/g] | CL (Cytochrome P450 2D6 [22]) [µL/min] | CL (Cytochrome P450 1A2 [23]) [µL/min] | CL (Cytochrome P450 2C19 [24]) [µL/min] | CL (Cytochrome P450 2C9 [25]) [µL/min] | other results
1 | CCCCCc1cc(O)c2c(c1)OC(C)(C)[C@@H]1CCC(C)=C[C@@H]21 | Active | inactive |  |  |  |  |  |  |  |  |  |  |  |  | 
2 | CC(O)CCCn1cc(C(=O)c2cccc3ccccc23)c2ccccc21 (stereo not given) | Active | inactive | 306 | metabolite_detected | 15.4 | 13.4 | 48.7 | 0.574 | 375 |  |  |  |  |  | 
3 | CCCCCn1cc(C(=O)c2cccc3ccccc23)c2ccccc21 | Active | inactive |  |  | 1.3 |  |  |  |  |  |  |  |  |  | Drug metabolism (Liver microsome [9]): metabolite_detected; Drug metabolism (Cytochrome b5): metabolite_detected; Drug metabolism [10]: metabolite_detected; Drug metabolism (Cytochrome P450 2E1 [11]): metabolite_not_detected; Drug metabolism (Liver microsome [12]): metabolite_detected; Drug metabolism [13]: metabolite_detected; Drug metabolism [14]: metabolite_detected; Drug metabolism (Cytochrome P450 3A4 [15]): metabolite_not_detected; Drug metabolism (Cytochrome P450 3A4 [16]): metabolite_not_detected; Drug metabolism (Cytochrome P450 2E1 [17]): metabolite_not_detected; Drug metabolism (Liver microsome [18]): metabolite_detected; Drug metabolism (Cytochrome P450 2E1 [19]): metabolite_not_detected; Drug metabolism (Cytochrome P450 3A4 [20]): metabolite_not_detected
4 | O=C(c1cccc2ccccc12)c1cn(CCCC(O)CF)c2ccccc12 (stereo not given) | Active |  |  |  |  |  |  |  |  | 0.124 | 3.7 | 19 | 32 | 63 | 
5 | O=C(O)CCCCn1cc(C(=O)c2cccc3ccccc23)c2ccccc21 | inactive |  | 23 | metabolite_detected | > 10000 | 0 | 0 | 0 | 0 | 0.6 | 0.371 | 89 | 28 | 111 | Drug metabolism (Liver microsome [26]): 4.7 ng/mL
6 | CCCCCn1cc(C(=O)c2cccc3ccccc23)c2cc(O)ccc21 |  |  |  |  |  |  |  | 0.52 |  | 0 |  |  |  |  | Drug metabolism (Liver microsome [27]): metabolite_detected
